Experimental data taken from ChEMBL document CHEMBL4152328, “Design, synthesis, in vitro and in silico evaluation of a new series of oxadiazole-based anticancer agents as potential Akt and FAK inhibitors” (Eur J Med Chem, 2018).
Activity calls are given as the source filed them. No cut-off for these calls is given here.

Legend:
C6 [1] = test: Cytotoxicity against rat C6 cells assessed as decrease in cell viability after 24 hrs by MTT assay; assay type: functional, cell-based; details: C6, 24 h
Procedure, shortened: (§1)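 Viability was read as cellular MTT reduction. Cisplatin and GSK690693 were run as reference controls. IC50 values were derived for each cell line.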

A549 [2] = test: Cytotoxicity against human A549 cells assessed as decrease in cell viability after 24 hrs by MTT assay; assay type: functional, cell-based; details: A549, 24 h; procedure, shortened: as §1
NIH3T3 = test: Cytotoxicity against mouse NIH/3T3 cells assessed as decrease in cell viability after 24 hrs by MTT assay; assay type: cell-based; details: NIH3T3, 24 h; procedure, shortened: as §1
[3] = Selectivity index, ratio of IC50 for mouse NIH/3T3 cells to IC50 for rat C6 cells; assay type: toxicity; details: NIH/3T3 cells versus C6 cells, read-out: Ratio IC50
Procedure, shortened: (§2)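 Selectivity index = IC50 for NIH/3T3 normal fibroblasts / IC50 for the cancer line (A549 or C6). […] An IC50 above 403.00 was taken as 403.00.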

[4] = Selectivity index, ratio of IC50 for mouse NIH/3T3 cells to IC50 for human A549 cells; assay type: toxicity; details: NIH/3T3 cells versus A549 cells, read-out: Ratio IC50; procedure, shortened: as §2
C6 [5] = test: Induction of apoptosis in rat C6 cells assessed as early/late apoptotic cells at IC50 after 24 hrs by Annexin V-FITC/PI staining based flow cytometry (reference value: 8%); assay type: functional
C6 [6] = test: Induction of apoptosis in rat C6 cells assessed as viable cells at IC50 after 24 hrs by Annexin V-FITC/PI staining based flow cytometry (reference value: 90%); assay type: functional
A549 [7] = test: Induction of apoptosis in human A549 cells assessed as early/late apoptotic cells at IC50 after 24 hrs by Annexin V-FITC/PI staining based flow cytometry (reference value: 7.1%); assay type: functional
A549 [8] = test: Induction of apoptosis in human A549 cells assessed as viable cells at IC50 after 24 hrs by Annexin V-FITC/PI staining based flow cytometry (reference value: 89%); assay type: functional
C6 [9] = test: Induction of mitochondrial membrane potential loss in rat C6 cells assessed as intact mitochondrial membrane potential at IC50 measured after 24 hrs by JC-1 staining based flow cytometric analysis (reference value: 80%); assay type: functional
C6 [10] = test: Induction of mitochondrial membrane potential loss in rat C6 cells at IC50 measured after 24 hrs by JC-1 staining based flow cytometric analysis (reference value: 19.9%); assay type: functional
A549 [11] = test: Induction of mitochondrial membrane potential loss in human A549 cells assessed as intact mitochondrial membrane potential at IC50 measured after 24 hrs by JC-1 staining based flow cytometric analysis (reference value: 90.4%); assay type: functional
A549 [12] = test: Induction of mitochondrial membrane potential loss in human A549 cells at IC50 measured after 24 hrs by JC-1 staining based flow cytometric analysis (reference value: 9.8%); assay type: functional
C6 [13] = test: Induction of apoptosis in rat C6 cells assessed as caspase-3 negative cell level at IC50 after 24 hrs by FITC-A labeled flow cytometry (reference value: 96.4%); assay type: functional
C6 [14] = test: Induction of apoptosis in rat C6 cells assessed as caspase-3 positive cell level at IC50 after 24 hrs by FITC-A labeled flow cytometry (reference value: 4.8%); assay type: functional
A549 [15] = test: Induction of apoptosis in human A549 cells assessed as caspase-3 negative cell level at IC50 after 24 hrs by FITC-A labeled flow cytometry (reference value: 98.1%); assay type: functional
A549 [16] = test: Induction of apoptosis in human A549 cells assessed as caspase-3 positive cell level at IC50 after 24 hrs by FITC-A labeled flow cytometry (reference value: 2.1%); assay type: functional
[17] = target: RAC-alpha serine/threonine-protein kinase (Rattus norvegicus, UniProt P47196); test: Inhibition of Akt in rat C6 cells after 24 hrs by ELISA; assay type: cell-based
Procedure, shortened: (§3)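 In-cell colorimetric ELISA: 10,000 cells/well were treated 24 h, then fixed in 4% formaldehyde for 15 min, permeabilised, quenched and blocked. Primary antibody ran overnight at 4 °C, then HRP conjugate for 30 min, then TMB; absorbance was read at 450 nm. Wells were in triplicate and blank-subtracted. Activity is relative to untreated cells; IC50 came from graphs of three concentrations.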

[18] = target: RAC-alpha serine/threonine-protein kinase (Homo sapiens, UniProt P31749); test: Inhibition of Akt in human A549 cells after 24 hrs by ELISA; assay type: cell-based; procedure, shortened: as §3
Focal adhesion kinase 1 = Focal adhesion kinase 1 (Rattus norvegicus, UniProt O35346); test: Inhibition of FAK phasphorylation at Tyr397 residues in rat C6 cells after 24 hrs by ELISA; assay type: cell-based
Procedure, shortened: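 Cell-based colorimetric ELISA in C6 cells treated 24 h: cells were fixed in 4% formaldehyde for 20 min, quenched, and blocked for 1 h. Anti-FAK pTyr397, anti-FAK and anti-GAPDH primaries ran overnight at 4 °C, then HRP secondaries for 1.5 h and substrate for 30 min. OD450 was read in duplicate wells; pFAK was normalised to GAPDH. IC50 came from graphs of three concentrations.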

A549 [19] = test: Induction of apoptotic morphological alterations in human A549 cells assessed as rounding of cells at IC50 after 24 hrs by transmission electron microscopy; assay type: functional, cell-based
Procedure, shortened: (§4)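 Cells were fixed in 2.5% glutaraldehyde in 0.1 M PBS pH 7.4 and held overnight at 4 °C, then agar-embedded and post-fixed in 2% osmium tetroxide. They were dehydrated through graded ethanol, embedded in EPON 812, ultrathin-sectioned and examined by transmission electron microscopy.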

A549 [20] = test: Induction of apoptotic morphological alterations in human A549 cells assessed as disruption of cellular organization at IC50 after 24 hrs by transmission electron microscopy; assay type: functional, cell-based; procedure, shortened: as §4
A549 [21] = test: Induction of apoptotic morphological alterations in human A549 cells assessed as cell shrinkage at IC50 after 24 hrs by transmission electron microscopy; assay type: functional, cell-based; procedure, shortened: as §4
A549 [22] = test: Induction of apoptotic morphological alterations in human A549 cells assessed as DNA condensation at IC50 after 24 hrs by transmission electron microscopy; assay type: functional, cell-based; procedure, shortened: as §4
A549 [23] = test: Induction of apoptotic morphological alterations in human A549 cells assessed as organellar membrane damage at IC50 after 24 hrs by transmission electron microscopy; assay type: functional, cell-based; procedure, shortened: as §4
C6 [24] = test: Induction of apoptotic morphological alterations in rat C6 cells assessed as rounding of cells at IC50 after 24 hrs by transmission electron microscopy; assay type: functional, cell-based; procedure, shortened: as §4
C6 [25] = test: Induction of apoptotic morphological alterations in rat C6 cells assessed as disruption of cellular organization at IC50 after 24 hrs by transmission electron microscopy; assay type: functional, cell-based; procedure, shortened: as §4
C6 [26] = test: Induction of apoptotic morphological alterations in rat C6 cells assessed as cell shrinkage at IC50 after 24 hrs by transmission electron microscopy; assay type: functional, cell-based; procedure, shortened: as §4
C6 [27] = test: Induction of apoptotic morphological alterations in rat C6 cells assessed as DNA condensation at IC50 after 24 hrs by transmission electron microscopy; assay type: functional, cell-based; procedure, shortened: as §4
C6 [28] = test: Induction of apoptotic morphological alterations in rat C6 cells assessed as organellar membrane damage at IC50 after 24 hrs by transmission electron microscopy; assay type: functional, cell-based; procedure, shortened: as §4
A549 [29] = test: Induction of apoptotic morphological alterations in human A549 cells assessed as increase in large vacuoles in cytoplasm containing degraded cellular material at IC50 after 24 hrs by transmission electron microscopy; assay type: functional, cell-based; procedure, shortened: as §4
A549 [30] = test: Induction of apoptotic morphological alterations in human A549 cells assessed as membrane damage at IC50 after 24 hrs by transmission electron microscopy; assay type: functional, cell-based; procedure, shortened: as §4
A549 [31] = test: Induction of apoptotic morphological alterations in human A549 cells assessed as nuclear fragmentation at IC50 after 24 hrs by transmission electron microscopy; assay type: functional, cell-based; procedure, shortened: as §4
C6 [32] = test: Induction of apoptotic morphological alterations in rat C6 cells assessed as chromatin condensation at IC50 after 24 hrs by transmission electron microscopy; assay type: functional, cell-based; procedure, shortened: as §4
C6 [33] = test: Induction of apoptotic morphological alterations in rat C6 cells assessed as large vacuoles at IC50 after 24 hrs by transmission electron microscopy; assay type: functional, cell-based; procedure, shortened: as §4
C6 [34] = test: Induction of apoptotic morphological alterations in rat C6 cells assessed as membrane damage at IC50 after 24 hrs by transmission electron microscopy; assay type: functional, cell-based; procedure, shortened: as §4

RAC-alpha serine/threonine-protein kinase (Homo sapiens, UniProt P31749), sequence (P31749 whole entry): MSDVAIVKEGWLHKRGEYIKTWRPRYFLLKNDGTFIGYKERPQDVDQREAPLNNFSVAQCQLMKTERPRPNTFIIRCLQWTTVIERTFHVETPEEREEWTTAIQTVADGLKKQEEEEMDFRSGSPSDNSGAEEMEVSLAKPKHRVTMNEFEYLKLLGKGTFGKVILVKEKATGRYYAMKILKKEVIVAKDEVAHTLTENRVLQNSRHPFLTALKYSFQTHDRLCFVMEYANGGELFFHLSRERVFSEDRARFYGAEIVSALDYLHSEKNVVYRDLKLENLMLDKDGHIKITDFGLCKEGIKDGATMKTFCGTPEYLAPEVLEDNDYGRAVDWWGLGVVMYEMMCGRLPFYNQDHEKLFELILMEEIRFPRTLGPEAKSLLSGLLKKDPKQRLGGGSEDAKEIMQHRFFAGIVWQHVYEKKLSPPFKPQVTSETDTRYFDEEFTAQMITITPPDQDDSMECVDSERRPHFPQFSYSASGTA
Focal adhesion kinase 1, sequence (O35346 whole entry): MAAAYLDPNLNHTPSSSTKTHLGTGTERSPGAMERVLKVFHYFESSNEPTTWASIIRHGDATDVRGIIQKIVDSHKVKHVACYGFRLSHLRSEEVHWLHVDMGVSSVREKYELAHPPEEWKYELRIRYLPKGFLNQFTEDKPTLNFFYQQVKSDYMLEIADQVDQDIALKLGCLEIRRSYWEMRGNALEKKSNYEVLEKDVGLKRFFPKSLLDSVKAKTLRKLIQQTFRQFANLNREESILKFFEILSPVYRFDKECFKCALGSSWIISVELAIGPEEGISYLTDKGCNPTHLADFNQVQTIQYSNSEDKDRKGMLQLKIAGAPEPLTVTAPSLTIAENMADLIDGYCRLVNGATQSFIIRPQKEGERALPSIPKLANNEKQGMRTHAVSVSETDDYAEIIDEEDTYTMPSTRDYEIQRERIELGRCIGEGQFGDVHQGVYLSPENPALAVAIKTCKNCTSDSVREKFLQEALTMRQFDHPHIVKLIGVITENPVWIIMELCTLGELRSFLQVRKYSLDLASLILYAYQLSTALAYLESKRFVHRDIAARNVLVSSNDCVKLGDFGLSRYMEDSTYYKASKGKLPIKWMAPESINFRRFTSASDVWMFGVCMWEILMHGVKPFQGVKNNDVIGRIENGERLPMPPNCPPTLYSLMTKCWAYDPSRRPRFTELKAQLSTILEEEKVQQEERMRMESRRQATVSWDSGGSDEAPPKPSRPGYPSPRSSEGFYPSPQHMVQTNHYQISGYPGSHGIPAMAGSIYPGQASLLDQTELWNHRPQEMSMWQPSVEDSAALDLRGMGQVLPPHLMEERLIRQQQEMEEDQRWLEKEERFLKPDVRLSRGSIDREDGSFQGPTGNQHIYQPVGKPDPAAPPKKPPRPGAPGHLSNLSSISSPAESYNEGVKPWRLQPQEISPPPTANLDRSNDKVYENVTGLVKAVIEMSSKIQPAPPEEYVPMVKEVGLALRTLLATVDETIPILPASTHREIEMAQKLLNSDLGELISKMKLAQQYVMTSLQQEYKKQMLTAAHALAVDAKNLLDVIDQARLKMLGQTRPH
RAC-alpha serine/threonine-protein kinase (Rattus norvegicus, UniProt P47196), sequence (P47196 whole entry): as the sequence (P31749 whole entry) above, with S2N, D46E, A50S, K112R, E117T, S137A, K389T, G410N, H415D counted along it

IC50 [17] | IC50 [18] | IC50 (Focal adhesion kinase 1) | Structure (SMILES) | IC50 (C6 [1]) | IC50 (A549 [2]) | IC50 (NIH3T3) | selectivity ratio [3] | selectivity ratio [4] | Activity (C6 [5]) | Activity (C6 [6]) | Activity (A549 [7]) | Activity (A549 [8]) | Activity (C6 [9]) | Activity (C6 [10]) | Activity (A549 [11]) | Activity (A549 [12]) | Activity (C6 [13]) | Activity (C6 [14]) | Activity (A549 [15]) | Activity (A549 [16]) | other results
– | – | – | Cc1ccc2nc(NC(=O)CSc3nnc(COc4ccc5c(c4)CCCC5)o3)sc2c1 | 108 µM | 210 µM | > 403 µM | > 3.72 | > 1.92 | – | – | – | – | – | – | – | – | – | – | – | – | –
– | – | – | O=C(CSc1nnc(COc2ccc3c(c2)CCCC3)o1)Nc1nc2ccccc2s1 | 153 µM | 247 µM | 96.7 µM | 0.63 | 0.39 | – | – | – | – | – | – | – | – | – | – | – | – | –
– | – | – | O=C(CSc1nnc(COc2ccc3c(c2)CCCC3)o1)Nc1nccs1 | 213 µM | 228 µM | > 403 µM | > 1.89 | > 1.76 | – | – | – | – | – | – | – | – | – | – | – | – | –
44.5 µM | 138 µM | 105 µM | O=C(CSc1nnc(COc2ccc3c(c2)CCCC3)o1)Nc1ncc([N+](=O)[O-])s1 | 66.7 µM | 115 µM | > 403 µM | > 6.04 | > 3.5 | 12.3% | 80.8% | 25.3% | 67.8% | 0.6% | 98% | 2.4% | 95.5% | 90.1% | 11.3% | 95.1% | 5.4% | Activity (A549 [19]): Active; Activity (A549 [20]): Active; Activity (A549 [21]): Active; Activity (A549 [22]): Active; Activity (A549 [23]): Active; Activity (C6 [24]): Active; Activity (C6 [25]): Active; Activity (C6 [26]): Active; Activity (C6 [27]): Active; Activity (C6 [28]): Active
2.6 µM | 27.5 µM | 19.5 µM | COc1ccc2nc(NC(=O)CSc3nnc(COc4ccc5c(c4)CCCC5)o3)sc2c1 | 4.63 µM | 39.3 µM | 94.3 µM | 20.4 | 2.4 | 5% | 92.3% | 12.2% | 71.7% | 24.4% | 74.4% | 69.8% | 27.9% | 69.8% | 33.9% | 76.4% | 25% | Activity (A549 [19]): Active; Activity (A549 [20]): Active; Activity (A549 [21]): Active; Activity (A549 [22]): Active; Activity (A549 [23]): Active; Activity (C6 [24]): Active; Activity (C6 [25]): Active; Activity (C6 [26]): Active; Activity (C6 [27]): Active; Activity (C6 [28]): Active; Activity (A549 [29]): Active; Activity (A549 [30]): Active; Activity (A549 [31]): Active; Activity (C6 [32]): Active; Activity (C6 [33]): Active; Activity (C6 [34]): Active
– | – | – | O=C(CSc1nnc(COc2ccc3c(c2)CCCC3)o1)Nc1nc2ccc(Cl)cc2s1 | 237 µM | 263 µM | 247 µM | 1.04 | 0.94 | – | – | – | – | – | – | – | – | – | – | – | – | –
165 µM | 98.3 µM | 118 µM | O=C(CSc1nnc(COc2ccc3c(c2)CCCC3)o1)Nc1nc2ccc(F)cc2s1 | 89.3 µM | 91.7 µM | 292 µM | 3.27 | 3.18 | 11.9% | 84.9% | 17% | 79.1% | 32.6% | 60.1% | 78.2% | 21% | 90.8% | 11.7% | 93.5% | 7.1% | Activity (A549 [19]): Active; Activity (A549 [20]): Active; Activity (A549 [21]): Active; Activity (A549 [22]): Active; Activity (A549 [23]): Active; Activity (C6 [24]): Active; Activity (C6 [25]): Active; Activity (C6 [26]): Active; Activity (C6 [27]): Active; Activity (C6 [28]): Active
– | – | – | O=C(CSc1nnc(COc2ccc3c(c2)CCCC3)o1)Nc1nc2ccc([N+](=O)[O-])cc2s1 | 98.3 µM | 233 µM | 336 µM | 3.41 | 1.44 | – | – | – | – | – | – | – | – | – | – | – | – | –
– | – | – | CCOc1ccc2nc(NC(=O)CSc3nnc(COc4ccc5c(c4)CCCC5)o3)sc2c1 | 93.3 µM | 283 µM | > 403 µM | > 4.32 | > 1.42 | – | – | – | – | – | – | – | – | – | – | – | – | –
6.97 µM | – | – | CCn1c(-c2nonc2N)nc2c(C#CC(C)(C)O)ncc(OC[C@H]3CCCNC3)c21 [GSK-690693] | 14.5 µM | 105 µM | – | – | – | – | – | – | – | – | – | – | – | – | – | – | – | –
